Data as given in ChEMBL document CHEMBL4118078, “Developing pyridazine-3-carboxamides to be CB2 agonists: The design, synthesis, structure-activity relationships and docking studies” (Eur J Med Chem, 2017).

Assays:
[1] = biological target: T1, Cannabinoid receptor 2 (Homo sapiens, UniProt P34972); test: Agonist activity at CB2 receptor (unknown origin) expressed in CHO cells assessed as induction of calcium mobilization by fluo-4 AM dye-based fluorescence assay relative to CP55940; assay type: functional, cell-based
T1 sequence (P34972 whole entry): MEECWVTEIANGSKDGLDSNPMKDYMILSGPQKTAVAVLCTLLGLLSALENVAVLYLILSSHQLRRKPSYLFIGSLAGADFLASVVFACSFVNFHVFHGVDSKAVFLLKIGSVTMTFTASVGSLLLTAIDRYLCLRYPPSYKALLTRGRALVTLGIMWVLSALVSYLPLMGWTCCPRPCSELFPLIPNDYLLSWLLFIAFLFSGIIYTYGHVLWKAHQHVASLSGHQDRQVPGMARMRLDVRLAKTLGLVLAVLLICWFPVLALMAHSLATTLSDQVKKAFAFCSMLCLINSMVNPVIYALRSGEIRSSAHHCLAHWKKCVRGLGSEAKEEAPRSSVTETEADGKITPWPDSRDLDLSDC
Outline: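 Cell-based calcium mobilization, agonist mode, with CP55940 as positive control. Compounds giving more than 50% activation in a single-concentration 10 µM primary screen were run in dose-response to derive EC50.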

[2] = biological target: T2, Cannabinoid receptor 1 (Homo sapiens, UniProt P21554); test: Agonist activity at CB1 receptor (unknown origin) expressed in CHO cells assessed as induction of calcium mobilization at 10 uM by fluo-4 AM dye-based fluorescence assay relative to CP55940; assay type: functional, cell-based
T2 sequence (P21554 whole entry): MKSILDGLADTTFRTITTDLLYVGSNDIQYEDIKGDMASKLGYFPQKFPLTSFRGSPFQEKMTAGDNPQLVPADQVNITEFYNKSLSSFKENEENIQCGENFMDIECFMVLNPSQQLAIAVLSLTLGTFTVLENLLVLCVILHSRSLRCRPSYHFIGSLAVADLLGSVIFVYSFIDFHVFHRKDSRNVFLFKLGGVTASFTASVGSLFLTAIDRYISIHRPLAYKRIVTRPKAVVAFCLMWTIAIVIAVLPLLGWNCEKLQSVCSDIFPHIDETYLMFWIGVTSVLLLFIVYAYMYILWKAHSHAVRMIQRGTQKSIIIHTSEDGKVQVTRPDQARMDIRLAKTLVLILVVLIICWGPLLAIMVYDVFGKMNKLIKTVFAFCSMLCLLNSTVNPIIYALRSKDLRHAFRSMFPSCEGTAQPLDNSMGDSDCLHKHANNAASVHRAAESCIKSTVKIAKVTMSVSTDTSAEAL

[3] = biological target: T1, Cannabinoid receptor 2; test: Agonist activity at CB2 receptor (unknown origin) expressed in CHO cells assessed as induction of calcium mobilization by fluo-4 AM dye-based fluorescence assay; assay type: functional, cell-based
[4] = biological target: T2, Cannabinoid receptor 1; test: Agonist activity at CB1 receptor (unknown origin) expressed in CHO cells assessed as induction of calcium mobilization by fluo-4 AM dye-based fluorescence assay; assay type: functional, cell-based
[5] = biological target: T1, Cannabinoid receptor 2; test: Agonist activity at CB2 receptor (unknown origin) expressed in CHO cells assessed as induction of calcium mobilization at 10 uM by fluo-4 AM dye-based fluorescence assay relative to CP55940; assay type: functional, cell-based
[6] = organism: Homo sapiens; test: Selectivity index, ratio of EC50 for CB1 receptor (unknown origin) to EC50 for CB2 receptor (unknown origin)
[7] = biological target: T2, Cannabinoid receptor 1; test: Antagonist activity at CB1 receptor (unknown origin) expressed in CHO cells assessed as inhibition of CP55940-induced calcium mobilization at 10 uM preincubated for 10 mins followed by CP55940-induction by fluo-4 AM dye-based fluorescence assay relative to SR141716A; assay type: functional, cell-based
Outline: (§1)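 Cell-based calcium mobilization, antagonist mode, single-concentration screen at 10 µM against CB1 and CB2. SR141716A served as the antagonist-mode positive control.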

[8] = biological target: T1, Cannabinoid receptor 2; test: Antagonist activity at CB2 receptor (unknown origin) expressed in CHO cells assessed as inhibition of CP55940-induced calcium mobilization at 10 uM preincubated for 10 mins followed by CP55940-induction by fluo-4 AM dye-based fluorescence assay relative to SR141716A; assay type: functional, cell-based; outline: as §1

Compound: CC(C)c1cc(NC2CCCCC2)nnc1C(=O)NC1C2CC3CC(C2)CC1C3 (stereo not given)
- Emax [1]: 81%
- Activity [2]: -0.238%
- EC50 [3]: 398 nM
- EC50 [4]: > 10000 nM
- Activity [5]: 119%
- Ratio EC50 [6]: > 25

Compound: CC(C)c1cc(C(=O)NC2C3CC4CC(C3)CC2C4)nnc1NCCO (stereo not given)
- Emax [1]: 127%
- Activity [2]: -0.906%
- EC50 [3]: 99.9 nM
- inhibition [7]: 1.87%
- EC50 [4]: > 10000 nM
- Activity [5]: 124%
- Ratio EC50 [6]: > 100

Compound: CC(C)c1cc(N2CCOCC2)nnc1C(=O)NC12CC3CC(CC(C3)C1)C2
- Emax [1]: 93%
- Activity [2]: 3.8%
- EC50 [3]: 396 nM
- inhibition [7]: 16.9%
- EC50 [4]: > 10000 nM
- Activity [5]: 117%
- Ratio EC50 [6]: > 25

Compound: O=C(NC1CCCCC1)c1ccc(N2CCOCC2)nn1
- Activity [2]: -3.69%
- EC50 [3]: > 10000 nM
- EC50 [4]: > 10000 nM
- Activity [5]: 17.7%
- inhibition [8]: 16.3%

Compound: CC(C)c1cc(NC2CCCC2)nnc1C(=O)NC1CCCCC1
- Emax [1]: 78%
- Activity [2]: 9.48%
- EC50 [3]: 338 nM
- EC50 [4]: > 10000 nM
- Activity [5]: 87.5%
- Ratio EC50 [6]: > 30

Compound: CC(C)c1cc(NC2CCCC2)nnc1C(=O)NC12CC3CC(CC(C3)C1)C2
- Emax [1]: 80%
- Activity [2]: 19.5%
- EC50 [3]: 301 nM
- inhibition [7]: 44.5%
- EC50 [4]: > 10000 nM
- Activity [5]: 95.5%
- Ratio EC50 [6]: > 33

Compound: CC(C)c1cc(C(=O)NC2CCCCC2)nnc1N1CCOCC1
- Emax [1]: 99%
- Activity [2]: -4.03%
- EC50 [3]: 970 nM
- inhibition [7]: -8.12%
- EC50 [4]: > 10000 nM
- Activity [5]: 107%
- Ratio EC50 [6]: > 10

Compound: CC(C)c1cc(C(=O)NC2C3CC4CC(C3)CC2C4)nnc1NCC1CC1 (stereo not given)
- Emax [1]: 109%
- Activity [2]: 39.3%
- EC50 [3]: 167 nM
- EC50 [4]: 6050 nM
- Activity [5]: 113%
- Ratio EC50 [6]: 36

Compound: CC(C)c1cc(NCCO)nnc1C(=O)NC1CCCCC1
- Emax [1]: 81%
- Activity [2]: 14.8%
- EC50 [3]: 842 nM
- EC50 [4]: > 10000 nM
- Activity [5]: 91.1%
- Ratio EC50 [6]: > 12

Compound: CC(C)c1cc(NCC2CC2)nnc1C(=O)NC1C2CC3CC(C2)CC1C3 (stereo not given)
- Emax [1]: 135%
- Activity [2]: 31.3%
- EC50 [3]: 47.7 nM
- inhibition [7]: 22.1%
- EC50 [4]: > 10000 nM
- Activity [5]: 125%
- Ratio EC50 [6]: > 210

Compound: CC(C)c1cc(N2CCOCC2)nnc1C(=O)NC1CCCCC1
- Emax [1]: 91%
- Activity [2]: 6.25%
- EC50 [3]: 594 nM
- inhibition [7]: -9.42%
- EC50 [4]: > 10000 nM
- Activity [5]: 87.2%
- Ratio EC50 [6]: > 17

Compound: CC(C)c1cc(NC(C)C(C)C)nnc1C(=O)NC1C2CC3CC(C2)CC1C3 (stereo not given)
- Emax [1]: 77%
- Activity [2]: 10.7%
- EC50 [3]: 2940 nM
- inhibition [7]: 7.68%
- EC50 [4]: > 10000 nM
- Activity [5]: 82%
- Ratio EC50 [6]: > 3

Compound: CCCCNc1nnc(C(=O)NC2C3CC4CC(C3)CC2C4)cc1C(C)C (stereo not given)
- Emax [1]: 93%
- Activity [2]: 89.3%
- EC50 [3]: 96.2 nM
- EC50 [4]: 2610 nM
- Activity [5]: 97.1%
- Ratio EC50 [6]: 27

Compound: O=C(NCC1CCOCC1)c1cnc(Nc2ccc(Cl)cc2Cl)nc1C(F)(F)F [GW842166X]
- Activity [2]: 18.2%
- inhibition [7]: 11.8%
- EC50 [4]: > 10000 nM
- Activity [5]: 129%
- Ratio EC50 [6]: > 29

Compound: CC(C)c1cc(C(=O)NC2C3CC4CC(C3)CC2C4)nnc1N1CCCCC1 (stereo not given)
- Emax [1]: 106%
- Activity [2]: -1.23%
- EC50 [3]: 3450 nM
- inhibition [7]: -3.84%
- EC50 [4]: > 10000 nM
- Activity [5]: 63%
- Ratio EC50 [6]: > 3

Compound: CC(C)c1cc(C(=O)NC2C3CC4CC(C3)CC2C4)nnc1NC1CCCCC1 (stereo not given)
- Emax [1]: 91%
- Activity [2]: 2.64%
- EC50 [3]: 199 nM
- inhibition [7]: 39.3%
- EC50 [4]: > 10000 nM
- Activity [5]: 106%
- Ratio EC50 [6]: > 50

Compound: CC(C)c1cc(N2CCCCC2)nnc1C(=O)NC1C2CC3CC(C2)CC1C3 (stereo not given)
- Emax [1]: 140%
- Activity [2]: 16%
- EC50 [3]: 18.1 nM
- inhibition [7]: 44.1%
- EC50 [4]: > 10000 nM
- Activity [5]: 114%
- Ratio EC50 [6]: > 553

Compound: CCCCNc1cc(C(C)C)c(C(=O)NC23CC4CC(CC(C4)C2)C3)nn1
- Emax [1]: 76%
- Activity [2]: 10.7%
- EC50 [3]: 159 nM
- EC50 [4]: 10000 nM
- Activity [5]: 64%
- Ratio EC50 [6]: > 63

Compound: CC(C)c1cc(NCCO)nnc1C(=O)NC12CC3CC(CC(C3)C1)C2
- Emax [1]: 114%
- Activity [2]: 13.4%
- EC50 [3]: 42.6 nM
- EC50 [4]: > 10000 nM
- Activity [5]: 125%
- Ratio EC50 [6]: > 235

Compound: CC(C)c1cc(NC2CC2)nnc1C(=O)NC1C2CC3CC(C2)CC1C3 (stereo not given)
- Emax [1]: 117%
- Activity [2]: 7.48%
- EC50 [3]: 17.1 nM
- EC50 [4]: > 10000 nM
- Activity [5]: 119%
- Ratio EC50 [6]: > 584

Compound: CC(C)c1cc(NCCO)nnc1C(=O)NC1C2CC3CC(C2)CC1C3 (stereo not given)
- Emax [1]: 94%
- Activity [2]: 17.4%
- EC50 [3]: 4.96 nM
- inhibition [7]: -8.39%
- EC50 [4]: > 10000 nM
- Activity [5]: 137%
- Ratio EC50 [6]: > 2020

Compound: O=C(NC1C2CC3CC(C2)CC1C3)c1ccc(N2CCOCC2)nn1 (stereo not given)
- Emax [1]: 79%
- Activity [2]: 3.24%
- EC50 [3]: 8420 nM
- inhibition [7]: 17.7%
- EC50 [4]: > 10000 nM
- Activity [5]: 63.2%
- Ratio EC50 [6]: > 1

Compound: O=C(NC12CC3CC(CC(C3)C1)C2)c1ccc(N2CCOCC2)nn1
- Activity [2]: -4.49%
- EC50 [3]: > 10000 nM
- EC50 [4]: > 10000 nM
- Activity [5]: 33.7%
- inhibition [8]: 25.8%

Compound: CC(C)c1cc(NC2CCCC2)nnc1C(=O)NC1C2CC3CC(C2)CC1C3 (stereo not given)
- Emax [1]: 107%
- Activity [2]: 23.2%
- EC50 [3]: 5.7 nM
- inhibition [7]: 38.2%
- EC50 [4]: > 10000 nM
- Activity [5]: 141%
- Ratio EC50 [6]: > 1750

Compound: CCCCNc1cc(C(C)C)c(C(=O)NC2C3CC4CC(C3)CC2C4)nn1 (stereo not given)
- Emax [1]: 108%
- Activity [2]: 13.7%
- EC50 [3]: 49.4 nM
- EC50 [4]: > 10000 nM
- Activity [5]: 91.4%
- Ratio EC50 [6]: > 203

Compound: CC(C)c1cc(Nc2cccc(Cl)c2)nnc1C(=O)NC1C2CC3CC(C2)CC1C3 (stereo not given)
- Emax [1]: 77%
- Activity [2]: -6.45%
- EC50 [3]: 6700 nM
- EC50 [4]: > 10000 nM
- Activity [5]: 48%
- Ratio EC50 [6]: > 1
- inhibition [8]: 44.3%

Compound: CC(C)c1cc(C(=O)NC2C3CC4CC(C3)CC2C4)nnc1N1CCOCC1 (stereo not given)
- Emax [1]: 105%
- Activity [2]: -0.267%
- EC50 [3]: 403 nM
- inhibition [7]: 1.8%
- EC50 [4]: > 10000 nM
- Activity [5]: 107%
- Ratio EC50 [6]: > 25

Compound: CC(C)c1cc(C(=O)NC23CC4CC(CC(C4)C2)C3)nnc1N1CCOCC1
- Emax [1]: 125%
- Activity [2]: -2.98%
- EC50 [3]: 349 nM
- EC50 [4]: > 10000 nM
- Activity [5]: 101%
- Ratio EC50 [6]: > 29
